Data published in ChEMBL document CHEMBL4431329, “Peripherally Selective Cannabinoid 1 Receptor (CB1R) Agonists for the Treatment of Neuropathic Pain” (J Med Chem, 2016).
Activity calls are given as the source filed them.

What was measured:
[1] = Metabolic stability in Sprague-Dawley rat liver S9 fraction assessed as compound remaining at 10 uM measured at 1 hr by LC/MS analysis; format: ADME, subcellular; conditions: s9, 1 h
Outline: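 Compound (10 μM final, from 1 mM ethanol stock) was incubated at 37 °C in male Sprague–Dawley rat liver S9 (1 mg protein/mL). The mix held an NADPH-regenerating system (1 mM NADP, 5 mM glucose 6-phosphate, 1 U/mL G6PDH) in 50 mM KPO4 pH 7.4 with 3 mM MgCl2, preincubated 5 min. Samples at 0–120 min were methanol-extracted and analysed by LC/MS.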

[2] = Metabolic stability in Sprague-Dawley rat plasma assessed as compound remaining at 10 uM measured at 1 hr by LC/MS analysis; format: ADME, cell-free
Outline: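 Compound (10 μM final, from 1 mM ethanol stock) was incubated in male Sprague–Dawley rat plasma at 37 °C. Aliquots taken at 0, 30 and 60 min were extracted with 3 volumes methanol and centrifuged. Supernatants were analysed by LC/MS.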

Rattus norvegicus [3] = assay: Antiallodynic activity in SNE-induced mechanical allodynia naive Sprague-Dawley rat model assessed as decrease in hindpaw ipsilateral withdrawal threshold at 0.6 mg/kg, ip preincubated for 3 hrs followed by SNE addition in presence of rimonabant; format: functional, organism-based
Outline: (§1)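 SNE rats were given the test agonist ip alone, or 30 min after pretreatment with a selective CB1R or CB2R antagonist, with sessions at 3-day intervals. Ipsilateral hindpaw withdrawal threshold was measured by digital von Frey (4 readings per paw averaged). Tests were blinded.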

Rattus norvegicus [4] = assay: Analgesic activity in naive Sprague-Dawley rat assessed as tail flick latency at 0.1 to 10 mg/kg administered through oral gavage up to 48 hrs by tail-flick assay; format: functional, organism-based
Outline: (§2)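 Naïve male Sprague–Dawley rats were dosed ip (DMSO/Cremophor EL/saline) or by gavage (DMSO in 20% condensed milk). Radiant heat was aimed 3 cm from the tail tip and latency timed by photocell. Baseline was set to ~5–7 s with a 25 s cutoff. Testing ran 1 h pre-dose and up to 48 h after. Peak effect was taken minus vehicle; n = 6–8; blinded.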

Rattus norvegicus [5] = assay: Increase in SNE-induced hindpaw contralateral withdrawal threshold in naive Sprague-Dawley rat at 0.3 mg/kg, ip incubated for 3 hrs followed by SNE addition; format: organism-based; conditions: in vivo
Outline: (§3)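 Male Sprague–Dawley rats received unilateral sciatic nerve entrapment. Testing began 8 days post-surgery at 3-day intervals, dosed ip in DMSO/Cremophor EL/saline. Hindpaw withdrawal threshold (g) was read with a digital von Frey meter, 4 readings per paw at 30 s spacing, averaged. Reads were taken 1 h before and 3, 6, 24 and 48 h after dosing; n = 8; blinded; one-way RM ANOVA.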

Rattus norvegicus [6] = assay: Antiallodynic activity in SNE-induced mechanical allodynia naive Sprague-Dawley rat model assessed as […] in hindpaw ipsilateral withdrawal threshold at 0.6 mg/kg, ip preincubated for 3 hrs followed by SNE addition in presence of tert-Butyl-4-[5-(4-Chlorophenyl)-1-(2,4-dichlorophenyl)-4- methyl-1H-pyrazole-3-amido]piperidine-1-carboxylate; format: functional, organism-based; outline: as §1
Rattus norvegicus [7] = assay: Antiallodynic activity in SNE-induced mechanical allodynia naive Sprague-Dawley rat model assessed as […] in hindpaw ipsilateral withdrawal threshold at 3 mg/kg, po preincubated for 3 hrs followed by SNE addition; format: functional, organism-based
Outline: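 SNE rats were dosed by oral gavage (drug in DMSO diluted in 20% sweetened condensed milk, 16 mL/kg). Ipsilateral/contralateral hindpaw withdrawal thresholds were measured by digital von Frey, 4 readings per paw averaged, before and at intervals after dosing. n = 8 rats; blinded; one-way RM ANOVA against predrug values.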

[8] = Ratio of drug level in cerebrospinal fluid to plasma in naive Sprague-Dawley rat at 0.3 mg/kg, ip after 75 mins; format: ADME, organism-based, CSF/Plasma
Outline: (§4)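 Samples taken from 3 rats ~75 min after ip dosing. CSF (100–150 μL) was taken from the cisterna magna under isoflurane. Brain was removed after pentobarbital anesthesia and cold-saline intracardiac perfusion. Plasma came from tail-vein blood. Drug was measured by LC-MS/MS against standard curves made in untreated-animal matrix, and the ratio was taken to plasma.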

Cannabinoid receptor 2 = Cannabinoid receptor 2 (Homo sapiens, UniProt P34972); assay: Agonist activity at human CB2R expressed in CHO cells by Ca2+ flux assay; format: functional, cell-based
Cannabinoid receptor 2, sequence (P34972 whole entry): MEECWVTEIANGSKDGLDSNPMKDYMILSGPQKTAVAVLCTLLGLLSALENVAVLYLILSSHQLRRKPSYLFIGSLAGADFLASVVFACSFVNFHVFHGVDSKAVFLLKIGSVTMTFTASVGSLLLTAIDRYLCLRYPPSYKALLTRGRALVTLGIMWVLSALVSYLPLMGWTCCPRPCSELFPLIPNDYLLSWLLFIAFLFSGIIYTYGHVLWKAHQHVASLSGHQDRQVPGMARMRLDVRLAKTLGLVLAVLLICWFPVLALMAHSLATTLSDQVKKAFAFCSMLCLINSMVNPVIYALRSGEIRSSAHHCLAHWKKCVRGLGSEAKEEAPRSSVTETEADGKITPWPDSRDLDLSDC
Outline: (§5)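 CHO cells stably co-expressing human CB1 or CB2 with Gαq16 were seeded at 40000/well and grown 24 h at 37 °C. They were loaded 1 h at 37 °C with Fluo-4 AM (2 μM final) in HBSS/20 mM HEPES/1% BSA/probenecid. Agonist was added after ~17 s baseline, and fluorescence (ex 488/em 525) was read each 1 s for 60 s. Runs were done 3–6 times; mean ± SEM.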

Cannabinoid receptor 1 = Cannabinoid receptor 1 (Homo sapiens, UniProt P21554); assay: Agonist activity at human CB1R expressed in CHO cells by Ca2+ flux assay; format: functional, cell-based; outline: as §5
Cannabinoid receptor 1, sequence (P21554 whole entry): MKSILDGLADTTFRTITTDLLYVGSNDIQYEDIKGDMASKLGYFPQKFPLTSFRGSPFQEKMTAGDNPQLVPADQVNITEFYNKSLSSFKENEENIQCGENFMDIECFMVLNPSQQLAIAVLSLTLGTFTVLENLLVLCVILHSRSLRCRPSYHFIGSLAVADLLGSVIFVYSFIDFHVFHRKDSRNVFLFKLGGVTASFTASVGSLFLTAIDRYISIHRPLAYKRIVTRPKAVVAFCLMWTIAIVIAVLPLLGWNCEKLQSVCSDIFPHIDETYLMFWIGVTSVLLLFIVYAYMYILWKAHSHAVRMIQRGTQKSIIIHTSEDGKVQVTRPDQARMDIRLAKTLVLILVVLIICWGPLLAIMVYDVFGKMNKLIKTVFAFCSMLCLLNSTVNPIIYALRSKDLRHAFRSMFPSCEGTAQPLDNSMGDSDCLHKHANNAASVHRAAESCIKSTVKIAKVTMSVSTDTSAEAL

[9] = Ratio of drug level in brain to plasma in naive Sprague-Dawley rat at 0.3 mg/kg, ip after 75 mins; format: ADME, organism-based; conditions: read-out: BPR; outline: as §4
[10] = Cmax in naive naive Sprague-Dawley rat at 0.3 mg/kg, ip by LC/MS/MS analysis; format: ADME, organism-based; parameters: dose 0.3 mg/kg, route intraperitoneal; conditions: in vivo
Outline: (§6)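 Male Sprague–Dawley rats given a single ip injection (drug in 50/50 DMSO:Cremophor EL, diluted in sterile saline, 1.5 mL/kg). Tail-vein blood (~110 μL) drawn at intervals after brief restraint, centrifuged, plasma stored −20 °C. Quantified by LC-MS/MS against standard curves prepared in samples from untreated animals; n = 3 rats.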

[11] = Toxicity in naive Sprague-Dawley rat assessed as immobility at 10 mg/kg administered through oral gavage after 2 to 48 hrs by catalepsy ring test; format: organism-based; conditions: in vivo
Outline: (§7)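 In the ring immobility test, forepaws were placed on a 12 cm horizontal ring with hindpaws just touching the bench. Time to move off was recorded, 100 s cutoff. Testing was pre-dose and 2, 6, 24 and 48 h after ip or oral gavage dosing. Values are peak effect minus vehicle; n = 6–8; blinded.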

[12] = Half life in naive Sprague-Dawley rat at 0.3 mg/kg, ip by LC/MS/MS analysis; format: ADME, organism-based; conditions: in vivo; outline: as §6
[13] = Toxicity in naive Sprague-Dawley rat assessed as hypothermia at 0.3 mg/kg, ip after 2 to 48 hrs by core temperature test; format: organism-based; conditions: in vivo
Outline: (§8)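 Naïve rats were acclimated to a restrainer (two 5-min sessions 20 min apart). Core temperature was taken before and 2, 6, 24 and 48 h after ip (DMSO/Cremophor EL/saline) or oral gavage (DMSO in 20% condensed milk) dosing. Dose-response points are mean peak effect minus vehicle; n = 6–8 rats; blinded.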

Rattus norvegicus [14] = assay: Analgesic activity in naive Sprague-Dawley rat assessed as increase in tail flick latency at 0.3 mg/kg, ip up to 48 hrs by tail-flick assay; format: functional, organism-based; outline: as §2
[15] = Toxicity in naive Sprague-Dawley rat assessed as immobility at 0.3 mg/kg, ip after 2 to 48 hrs by catalepsy ring test; format: organism-based; conditions: in vivo; outline: as §7
Rattus norvegicus [16] = assay: Antiallodynic activity in SNE-induced mechanical allodynia naive Sprague-Dawley rat model assessed as decrease in hindpaw ipsilateral withdrawal threshold at 0.6 mg/kg, ip preincubated for 3 hrs followed by SNE addition in presence of SR144528; format: functional, organism-based; outline: as §1
[17] = Toxicity in naive Sprague-Dawley rat assessed as motor incoordination at 10 mg/kg administered through oral gavage after 2 to 48 hrs by rotarod test; format: organism-based; conditions: in vivo
Outline: (§9)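 Rats were trained 72 h earlier (3 sessions, 24 h apart) to stay ≥180 s on an accelerating rotarod (4–40 rev over 5 min). Time on rod was recorded to a 3 min cutoff, 1 h pre-dose and 2, 6, 24 and 48 h after ip or oral gavage dosing. Values are peak effect minus vehicle; n = 6–8; blinded.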

[18] = Toxicity in naive Sprague-Dawley rat assessed as hypothermia at 10 mg/kg administered through oral gavage after 2 to 48 hrs by core temperature test; format: organism-based; conditions: in vivo; outline: as §8
Rattus norvegicus [19] = assay: Antiallodynic activity in SNE-induced mechanical allodynia naive Sprague-Dawley rat model assessed as reversible […] in hindpaw ipsilateral withdrawal threshold at 0.3 mg/kg, ip preincubated for 3 hrs followed by SNE addition; format: functional, organism-based; outline: as §3
Rattus norvegicus [20] = assay: Antiallodynic activity in SNE-induced mechanical allodynia naive Sprague-Dawley rat model assessed as decrease in hindpaw ipsilateral withdrawal threshold at 0.6 mg/kg, ip preincubated for 3 hrs followed by SNE addition in presence of SR141716; format: functional, organism-based; outline: as §1
[21] = AUC in naive Sprague-Dawley rat at 0.3 mg/kg, ip by LC/MS/MS analysis; format: ADME, organism-based; conditions: in vivo; outline: as §6
[22] = Toxicity in naive Sprague-Dawley rat assessed as motor incoordination at 0.3 mg/kg, ip after 2 to 48 hrs by rotarod test; format: organism-based; conditions: in vivo; outline: as §9

CCCc1ccc(/C=C2\C=C(CCN3CCOCC3)c3ccccc32)c2ccccc12
Stability [1]: 37% | Stability [2]: 92% | Activity (Rattus norvegicus [3]): inactive | Activity (Rattus norvegicus [4]): Active | Activity (Rattus norvegicus [5]): Toxic | Activity (Rattus norvegicus [6]): inactive | Activity (Rattus norvegicus [7]): Active | Kp at 1.25 h [8]: 0.001 | EC50 (Cannabinoid receptor 2): 94 nM | Emax (Cannabinoid receptor 2): 69% | EC50 (Cannabinoid receptor 1): 182 nM | Emax (Cannabinoid receptor 1): 108% | Kp at 1.25 h [9]: 0.182 | Cmax [10]: 11.9 ng/mL | Activity [11]: Non-Toxic | half-life [12]: 7.2 h | Activity [13]: Non-Toxic | Activity (Rattus norvegicus [14]): Active | Activity [15]: Non-Toxic | Activity (Rattus norvegicus [16]): Active | Activity [17]: Non-Toxic | Activity [18]: Non-Toxic | Activity (Rattus norvegicus [19]): Active | Activity (Rattus norvegicus [20]): inactive | AUC [21]: 112 ng·h/mL | Activity [22]: Non-Toxic
